Activity calls are given as the source filed them. The calls are words filed in the database; no cut-off is given here.
Legend:
[1] = target: Mu-type opioid receptor (Mus musculus) (UniProt P42866); assay: Inhibition of MOPr desensitization in C57BL/6J mouse LC neuron cells assessed as reduction in the Met-Enk induced desensitization at 3 uM incubated for 15 mins before
[2] = target: Glycogen synthase kinase-3 beta (Homo sapiens) (UniProt P49841); assay: Inhibition of human GSK3b assessed as remaining activity at 1 uM in presence of 32ATP relative to control
Outline: (§1)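 Express panel of 52 purified human kinases run in vitro. Kinase activity was measured directly by a radioactive filter-binding assay with ³²ATP, at ATP levels at or below each kinase's calculated Km for ATP. The compound was tested at 1 μM. Each assay was run in duplicate, and activity is given as the mean percentage (with S.D.) of activity without inhibitor.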

[3] = target: Ribosomal protein S6 kinase alpha-5 (Homo sapiens) (UniProt O75582); assay: Inhibition of human MSK1 at 1 uM in presence of 32ATP relative to control
Outline: as §1

[4] = target: Mu-type opioid receptor (Rattus norvegicus) (UniProt P33535); assay: Inhibition of MOPr desensitization in wistar rat LC neuron cells assessed as Met-Enk response at 3 uM incubated for 15 mins relative to control
Target sequence in this assay (P33535 whole entry): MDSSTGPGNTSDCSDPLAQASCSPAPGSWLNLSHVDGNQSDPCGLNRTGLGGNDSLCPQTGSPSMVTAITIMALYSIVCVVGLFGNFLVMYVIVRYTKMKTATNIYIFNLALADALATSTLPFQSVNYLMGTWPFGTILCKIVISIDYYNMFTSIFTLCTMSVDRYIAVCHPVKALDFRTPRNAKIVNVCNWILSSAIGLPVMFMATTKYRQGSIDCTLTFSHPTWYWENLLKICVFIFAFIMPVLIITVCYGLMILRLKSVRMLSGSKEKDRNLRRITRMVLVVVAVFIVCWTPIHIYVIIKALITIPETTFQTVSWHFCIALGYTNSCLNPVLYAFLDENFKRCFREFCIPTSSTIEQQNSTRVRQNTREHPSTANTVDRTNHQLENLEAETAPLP

[5] = target: Casein kinase 2 (Homo sapiens) (UniProt P67870+P68400+P19784+Q8NEV1); assay: Inhibition of human CK2 assessed as remaining activity at 1 uM in presence of 32ATP relative to control; type: protein assay
Outline: (§2)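 Express screen of 52 purified human kinases run as a radioactive filter-binding assay with 32ATP, at 1 μM inhibitor. ATP was at or below each kinase's calculated Km. Activity is given as percent of the activity without inhibitor. Run in duplicate; mean with S.D.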

[6] = target: Serine/threonine-protein kinase Sgk1 (Homo sapiens) (UniProt O00141); assay: Inhibition of human SGK1 at 1 uM in presence of 32ATP relative to control
Outline: as §1

Homo sapiens = organism: Homo sapiens; assay: Inhibition of human VEGFR assessed as remaining activity at 1 uM in presence of 32ATP relative to control
Outline: as §1

[7] = target: Insulin-like growth factor 1 receptor (Homo sapiens) (UniProt P08069); assay: Inhibition of human IGF1R assessed as remaining activity at 1 uM in presence of 32ATP relative to control
Outline: as §1

[8] = target: Serine/threonine-protein kinase Nek6 (Homo sapiens) (UniProt Q9HC98); assay: Inhibition of human NEK6 assessed as remaining activity at 1 uM in presence of 32ATP relative to control
Outline: as §1

[9] = target: Mitogen-activated protein kinase kinase kinase 11 (Homo sapiens) (UniProt Q16584); assay: Inhibition of human MLK3 assessed as remaining activity at 1 uM in presence of 32ATP relative to control
Outline: as §1

[10] = target: Mu-type opioid receptor (Rattus norvegicus) (UniProt P33535); assay: Inhibition of MOPr desensitization (unknown origin) assessed as reduction in the DAMGO induced desensitization at 3 to 30 uM incubated for 15 mins; details: dose 3-30 µM
Target sequence in this assay (P33535 whole entry, looked up): as the sequence (P33535 whole entry) above

[11] = target: Beta-2 adrenergic receptor (Bos taurus) (UniProt Q28044); assay: Inhibition of bovine beta2-adrenoceptor desensitization in HEK293 cell; type: cell-based; details: dose 3-30 µM
[12] = target: Mitogen-activated protein kinase; ERK1/ERK2 (Homo sapiens) (UniProt P27361+P28482); assay: Inhibition of ERK1/2 (unknown origin) at 1 uM in presence of 32ATP relative to control; type: protein assay
Outline: as §2

[13] = target: Serine/threonine-protein kinase PAK 4 (Homo sapiens) (UniProt O96013); assay: Inhibition of human PAK4 assessed as remaining activity at 1 uM in presence of 32ATP relative to control
Outline: as §1

[14] = target: Mu-type opioid receptor (Rattus norvegicus) (UniProt P33535); assay: Inhibition of MOPr desensitization in wistar rat LC neuron cells assessed as reduction in the Met-Enk induced desensitization at 30 uM incubated for 15 mins before in the presence of SP600125; type: functional, cell-based
Target sequence in this assay (P33535 whole entry): as above

[15] = target: High affinity nerve growth factor receptor (Homo sapiens) (UniProt P04629); assay: Inhibition of human TrkA assessed as remaining activity at 1 uM in presence of 32ATP relative to control
Outline: as §1

[16] = target: Ephrin type-A receptor 2 (Homo sapiens) (UniProt P29317); assay: Inhibition of human EPHA2 assessed as remaining activity at 1 uM in presence of 32ATP relative to control
Outline: as §1

[17] = target: Mitogen-activated protein kinase kinase kinase 7 (Homo sapiens) (UniProt O43318); assay: Inhibition of human TAK1 assessed as remaining activity at 1 uM in presence of 32ATP relative to control
Outline: as §1

[18] = target: Serine/threonine-protein kinase D1 (Homo sapiens) (UniProt Q15139); assay: Inhibition of human PKD1 assessed as remaining activity at 1 uM in presence of 32ATP relative to control
Outline: as §1

[19] = target: Mitogen-activated protein kinase 3 (Homo sapiens) (UniProt P27361); assay: Inhibition of human ERK1 assessed as remaining activity at 1 uM in presence of 32ATP relative to control
Outline: as §1

[20] = target: Serine/threonine-protein kinase 3 (Homo sapiens) (UniProt Q13188); assay: Inhibition of human MST2 assessed as remaining activity at 1 uM in presence of 32ATP relative to control
Outline: as §1

[21] = target: Mu-type opioid receptor (Rattus norvegicus) (UniProt P33535); assay: Inhibition of MOPr desensitization in wistar rat LC neuron cells assessed as reduction in the Met-Enk induced desensitization at 30 uM incubated for 15 mins before in the presence of amlexanox; type: functional, cell-based
Target sequence in this assay (P33535 whole entry): as above

[22] = target: Serine/threonine-protein kinase Sgk1 (Homo sapiens) (UniProt O00141); assay: Inhibition of human SGK1 assessed as remaining activity at 1 uM in presence of 32ATP relative to control
Outline: as §1

[23] = target: Mu-type opioid receptor (Rattus norvegicus) (UniProt P33535); assay: Inhibition of HA-tagged rat MOPr in HEK293 cells assessed as reduction in DAMGO induced MOPr internalization level at 30 uM preincubated for 30 mins by ELISA method; type: functional, cell-based
Outline: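 Surface HA-MOPr in HEK 293 cells was prelabeled with anti-HA for 1 h at 4°C, then inhibitor (3 or 30 μM) was given for 30 min at 37°C, then DAMGO 10 μM at 37°C. Surface receptor was measured by ELISA and normalized to cells not exposed to DAMGO; n = 3–4.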
Target sequence in this assay (P33535 whole entry): as above

[24] = target: Serine/threonine-protein kinase PLK1 (Homo sapiens) (UniProt P53350); assay: Inhibition of human PLK1 assessed as remaining activity at 1 uM in presence of 32ATP relative to control
Outline: as §1

[25] = target: Aurora kinase B (Homo sapiens) (UniProt Q96GD4); assay: Inhibition of human Aurora B assessed as remaining activity at 1 uM in presence of 32ATP relative to control
Outline: as §2

[26] = target: Mu-type opioid receptor (Rattus norvegicus) (UniProt P33535); assay: Inhibition of HA-tagged rat MOPr in HEK293 cells assessed as prevention in DAMGO induced MOPr phosphorylation at Thr379 level at 30 uM preincubated for 30 mins by western blot analysis; type: functional, cell-based
Target sequence in this assay (P33535 whole entry): as above

[27] = target: Beta-adrenergic receptor kinase 1 (Homo sapiens) (UniProt P25098); assay: Inhibition of human GRK2 at 1 uM relative to control

Sequence of Serine/threonine-protein kinase Sgk1 (Homo sapiens) (O00141 whole entry): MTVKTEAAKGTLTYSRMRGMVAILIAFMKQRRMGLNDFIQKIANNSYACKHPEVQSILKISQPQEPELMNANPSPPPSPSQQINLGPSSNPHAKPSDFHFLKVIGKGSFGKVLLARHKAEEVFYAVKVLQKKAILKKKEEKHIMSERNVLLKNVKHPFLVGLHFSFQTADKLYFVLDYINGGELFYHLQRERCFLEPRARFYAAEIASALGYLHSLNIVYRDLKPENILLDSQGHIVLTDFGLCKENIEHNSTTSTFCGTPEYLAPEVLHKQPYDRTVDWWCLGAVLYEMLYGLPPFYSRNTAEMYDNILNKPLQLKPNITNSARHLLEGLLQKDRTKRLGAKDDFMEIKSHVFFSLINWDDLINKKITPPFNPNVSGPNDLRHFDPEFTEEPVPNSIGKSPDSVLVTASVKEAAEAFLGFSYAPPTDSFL
Sequence of Mitogen-activated protein kinase kinase kinase 11 (Homo sapiens) (Q16584 whole entry, looked up): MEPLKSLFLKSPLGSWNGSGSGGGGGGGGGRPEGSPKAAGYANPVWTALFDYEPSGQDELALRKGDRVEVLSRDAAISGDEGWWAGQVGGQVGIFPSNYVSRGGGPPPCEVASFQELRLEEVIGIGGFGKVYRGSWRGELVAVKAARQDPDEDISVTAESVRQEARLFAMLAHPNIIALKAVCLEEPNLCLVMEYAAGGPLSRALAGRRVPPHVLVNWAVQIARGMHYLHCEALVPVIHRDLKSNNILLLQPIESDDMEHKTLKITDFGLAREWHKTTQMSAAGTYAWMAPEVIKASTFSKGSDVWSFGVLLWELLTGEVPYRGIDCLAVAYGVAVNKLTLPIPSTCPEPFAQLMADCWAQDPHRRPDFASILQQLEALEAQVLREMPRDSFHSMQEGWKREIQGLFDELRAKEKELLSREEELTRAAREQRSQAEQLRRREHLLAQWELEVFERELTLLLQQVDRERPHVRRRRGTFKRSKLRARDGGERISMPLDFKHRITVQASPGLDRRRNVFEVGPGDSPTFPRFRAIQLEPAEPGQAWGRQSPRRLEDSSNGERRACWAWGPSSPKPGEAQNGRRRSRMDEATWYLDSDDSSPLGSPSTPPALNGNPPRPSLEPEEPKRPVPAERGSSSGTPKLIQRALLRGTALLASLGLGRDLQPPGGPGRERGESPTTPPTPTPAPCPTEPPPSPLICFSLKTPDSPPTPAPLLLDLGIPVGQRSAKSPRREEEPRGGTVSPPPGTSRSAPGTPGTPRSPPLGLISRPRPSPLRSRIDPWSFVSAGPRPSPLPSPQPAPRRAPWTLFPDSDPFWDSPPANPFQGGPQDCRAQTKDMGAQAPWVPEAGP
Sequence of High affinity nerve growth factor receptor (Homo sapiens) (P04629 33-796 limits assumed): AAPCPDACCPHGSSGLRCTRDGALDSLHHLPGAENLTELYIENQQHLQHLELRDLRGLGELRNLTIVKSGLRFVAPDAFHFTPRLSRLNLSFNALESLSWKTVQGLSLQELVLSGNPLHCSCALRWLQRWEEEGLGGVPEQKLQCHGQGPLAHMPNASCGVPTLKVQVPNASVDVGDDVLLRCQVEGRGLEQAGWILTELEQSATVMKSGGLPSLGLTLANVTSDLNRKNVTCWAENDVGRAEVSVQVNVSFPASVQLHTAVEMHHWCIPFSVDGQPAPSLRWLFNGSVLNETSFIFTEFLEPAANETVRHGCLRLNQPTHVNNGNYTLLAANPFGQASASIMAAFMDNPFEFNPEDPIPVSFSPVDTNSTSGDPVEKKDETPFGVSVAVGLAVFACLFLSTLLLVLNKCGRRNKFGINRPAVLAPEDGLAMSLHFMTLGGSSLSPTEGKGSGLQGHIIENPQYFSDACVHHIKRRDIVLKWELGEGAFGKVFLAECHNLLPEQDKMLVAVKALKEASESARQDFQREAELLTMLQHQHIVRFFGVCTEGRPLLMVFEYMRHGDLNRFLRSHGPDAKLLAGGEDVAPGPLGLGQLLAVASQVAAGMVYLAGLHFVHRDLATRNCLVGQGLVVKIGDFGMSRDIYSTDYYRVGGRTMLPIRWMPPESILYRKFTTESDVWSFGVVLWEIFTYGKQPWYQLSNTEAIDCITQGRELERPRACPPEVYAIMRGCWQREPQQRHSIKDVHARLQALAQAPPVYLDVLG
Sequence of Mitogen-activated protein kinase kinase kinase 7 (Homo sapiens) (O43318 whole entry): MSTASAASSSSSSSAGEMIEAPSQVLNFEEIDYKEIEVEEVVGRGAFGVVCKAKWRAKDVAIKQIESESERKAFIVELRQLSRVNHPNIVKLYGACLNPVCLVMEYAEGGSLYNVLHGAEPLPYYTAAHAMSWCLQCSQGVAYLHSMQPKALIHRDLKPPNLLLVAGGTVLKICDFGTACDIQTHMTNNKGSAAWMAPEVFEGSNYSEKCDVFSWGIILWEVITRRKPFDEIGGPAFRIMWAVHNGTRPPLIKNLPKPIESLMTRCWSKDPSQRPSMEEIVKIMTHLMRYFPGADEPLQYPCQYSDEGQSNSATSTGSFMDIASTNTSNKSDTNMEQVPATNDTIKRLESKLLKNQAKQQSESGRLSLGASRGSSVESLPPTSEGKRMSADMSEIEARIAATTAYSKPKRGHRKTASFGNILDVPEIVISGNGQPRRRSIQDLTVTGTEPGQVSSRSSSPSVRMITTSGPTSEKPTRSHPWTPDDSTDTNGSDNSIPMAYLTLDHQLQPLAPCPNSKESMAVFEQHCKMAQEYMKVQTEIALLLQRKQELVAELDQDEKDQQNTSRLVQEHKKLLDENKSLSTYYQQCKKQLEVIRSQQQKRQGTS
Sequence of Serine/threonine-protein kinase PAK 4 (Homo sapiens) (O96013 whole entry, looked up): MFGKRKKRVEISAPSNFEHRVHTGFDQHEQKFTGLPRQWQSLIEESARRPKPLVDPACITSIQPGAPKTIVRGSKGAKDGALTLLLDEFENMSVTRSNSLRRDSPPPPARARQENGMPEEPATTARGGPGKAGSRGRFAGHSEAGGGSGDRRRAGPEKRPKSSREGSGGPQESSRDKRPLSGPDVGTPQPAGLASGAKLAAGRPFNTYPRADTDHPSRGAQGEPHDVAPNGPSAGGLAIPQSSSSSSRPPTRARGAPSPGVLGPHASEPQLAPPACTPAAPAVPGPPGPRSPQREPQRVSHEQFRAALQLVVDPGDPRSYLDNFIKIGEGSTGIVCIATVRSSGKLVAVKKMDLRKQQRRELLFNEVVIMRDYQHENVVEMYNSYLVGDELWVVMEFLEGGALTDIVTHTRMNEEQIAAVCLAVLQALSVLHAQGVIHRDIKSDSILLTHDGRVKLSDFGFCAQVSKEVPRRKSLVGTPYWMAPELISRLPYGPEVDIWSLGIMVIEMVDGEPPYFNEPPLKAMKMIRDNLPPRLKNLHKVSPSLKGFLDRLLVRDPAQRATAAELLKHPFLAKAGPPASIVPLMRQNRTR
Sequence of Serine/threonine-protein kinase Nek6 (Homo sapiens) (Q9HC98 whole entry): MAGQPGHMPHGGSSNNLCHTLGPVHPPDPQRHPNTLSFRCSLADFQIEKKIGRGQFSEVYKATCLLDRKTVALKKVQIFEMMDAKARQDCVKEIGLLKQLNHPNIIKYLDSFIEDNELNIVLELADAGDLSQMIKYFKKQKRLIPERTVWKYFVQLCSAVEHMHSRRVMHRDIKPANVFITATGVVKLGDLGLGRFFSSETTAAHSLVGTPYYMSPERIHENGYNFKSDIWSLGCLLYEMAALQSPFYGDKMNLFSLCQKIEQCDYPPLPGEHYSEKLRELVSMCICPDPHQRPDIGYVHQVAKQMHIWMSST
Sequence of Ribosomal protein S6 kinase alpha-5 (Homo sapiens) (O75582 whole entry, looked up): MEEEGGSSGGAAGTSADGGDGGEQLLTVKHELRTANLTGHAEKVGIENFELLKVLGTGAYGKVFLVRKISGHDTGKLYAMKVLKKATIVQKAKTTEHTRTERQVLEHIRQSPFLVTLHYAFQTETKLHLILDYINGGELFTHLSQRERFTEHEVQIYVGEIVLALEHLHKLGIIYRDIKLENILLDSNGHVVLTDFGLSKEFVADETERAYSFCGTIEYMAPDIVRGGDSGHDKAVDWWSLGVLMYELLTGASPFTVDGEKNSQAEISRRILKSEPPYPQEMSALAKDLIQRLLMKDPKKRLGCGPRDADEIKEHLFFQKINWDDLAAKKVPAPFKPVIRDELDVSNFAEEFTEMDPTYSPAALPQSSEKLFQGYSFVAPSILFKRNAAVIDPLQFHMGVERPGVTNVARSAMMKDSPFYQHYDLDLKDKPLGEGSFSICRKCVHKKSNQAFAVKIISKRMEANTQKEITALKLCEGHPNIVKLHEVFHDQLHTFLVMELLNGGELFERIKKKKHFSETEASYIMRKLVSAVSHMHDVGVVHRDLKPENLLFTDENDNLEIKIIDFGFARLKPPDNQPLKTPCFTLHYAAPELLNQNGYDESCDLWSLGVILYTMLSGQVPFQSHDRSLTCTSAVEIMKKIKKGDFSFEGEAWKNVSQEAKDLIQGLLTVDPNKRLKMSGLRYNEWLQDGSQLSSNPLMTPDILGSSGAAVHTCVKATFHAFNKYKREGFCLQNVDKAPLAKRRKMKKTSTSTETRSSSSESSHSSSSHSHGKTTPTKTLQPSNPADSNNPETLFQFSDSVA

Cn1c(CNc2cccc(C(=O)NCc3ccccc3C(F)(F)F)c2)nnc1-c1ccncc1
inhibition [1]: Active
Activity [2]: 85%
inhibition [3]: > 50%
Met-Enk (600 nM) response, % of initial [4]: 94%
Activity [5]: 106%
inhibition [6]: 69%
Activity (Homo sapiens): 79%
Activity [7]: 103%
Activity [8]: 95%
Activity [9]: 86%
inhibition [10]: Active
inhibition [11]: Dose-Dependent Effect
inhibition [12]: < 20%
Activity [13]: 101%
inhibition [14]: inactive
Activity [15]: 106%
Activity [16]: 85%
Activity [17]: 113%
Activity [18]: 65%
Activity [19]: 83%
Activity [20]: 89%
inhibition [21]: inactive
Activity [22]: 31%
inhibition [23]: Active
Activity [24]: 106%
Activity [25]: 92%
inhibition [26]: Active
inhibition [27]: > 90%
